In brackets after ≈: the same amount, converted by molar mass.
Experiments:
Candida albicans = assay: Antimicrobial activity against Candida albicans after 24 to 48 hrs by serial dilution technique; type: functional
How it was run: (§1)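 MIC by twofold (1:1) serial dilution in 96-well plates. Medium was MYC (1.0% glucose, 1.0% phytone peptone, 50 mM HEPES, pH 7.0), used for yeasts and fungi.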

[1] = tested on: Chromobacterium violaceum; assay: Antimicrobial activity against Chromobacterium violaceum after 24 to 48 hrs by serial dilution technique; type: functional
Rhodotorula glutinis = assay: Antimicrobial activity against Rhodotorula glutinis after 24 to 48 hrs by serial dilution technique; type: functional; how it was run: as §1
Mucor hiemalis = assay: Antimicrobial activity against Mucor hiemalis after 24 to 48 hrs by serial dilution technique; type: functional; how it was run: as §1
MCF7 = assay: Cytotoxicity against human MCF7 cells after 5 days by MTT assay; type: functional, cell-based; conditions: MCF7, 120 h
Micrococcus luteus = assay: Antimicrobial activity against Micrococcus luteus after 24 to 48 hrs by serial dilution technique; type: functional
[2] = Cytotoxicity against human KB-3-1 cells after 5 days by MTT assay; type: functional, cell-based; conditions: KB 3-1, 120 h
Wickerhamomyces anomalus = assay: Antimicrobial activity against Pichia anamola after 24 to 48 hrs by serial dilution technique; type: functional; how it was run: as §1
Escherichia coli = assay: Antimicrobial activity against Escherichia coli after 24 to 48 hrs by serial dilution technique; type: functional
HUVEC = assay: Cytotoxicity against human HUVEC cells after 5 days by MTT assay; type: cell-based; conditions: 120 h
[3] = tested on: Schizosaccharomyces pombe; assay: Antimicrobial activity against Schizosaccharomyces pombe after 24 to 48 hrs by serial dilution technique; type: functional; how it was run: as §1
L929 = assay: Cytotoxicity against mouse L929 cells after 5 days by MTT assay; type: functional, cell-based; conditions: L929, 120 h
Pseudomonas aeruginosa = assay: Antimicrobial activity against Pseudomonas aeruginosa after 24 to 48 hrs by serial dilution technique; type: functional
[4] = Antimicrobial activity against Nocardia flava after 24 to 48 hrs by serial dilution technique; type: functional
Staphylococcus aureus = assay: Antimicrobial activity against methicillin-resistant Staphylococcus aureus after 24 to 48 hrs by serial dilution technique; type: functional

Row | Compound | MIC (Candida albicans) [µg/mL] | MIC [1] [µg/mL] | MIC (Rhodotorula glutinis) [µg/mL] | MIC (Mucor hiemalis) [µg/mL] | IC50 (MCF7) [nM] | MIC (Micrococcus luteus) [µg/mL] | IC50 [2] [µM] | MIC (Wickerhamomyces anomalus; Hansenula anomala) [µg/mL] | MIC (Escherichia coli) [µg/mL] | IC50 (HUVEC) [nM] | MIC [3] [µg/mL] | IC50 (L929) [nM] | MIC (Pseudomonas aeruginosa) [µg/mL] | MIC [4] [µg/mL] | MIC (Staphylococcus aureus) [µg/mL] | MIC (Wickerhamomyces anomalus) [µg/mL]
1 | CSC1=CC(=O)C(N)=C(Cl)C1=O [HYALADIONE] | > 33.3 | 2.1 (≈ 10.3 µM) | 1.7 (≈ 8.35 µM) | 16.5 (≈ 81 µM) | 1230 | 3.3 (≈ 16.2 µM) | 3.93 | 33.3 (≈ 164 µM) | 33.3 (≈ 164 µM) | 2210 | > 33.3 | 1470 | 8.5 (≈ 41.7 µM) | 3.3 (≈ 16.2 µM) | 0.83 (≈ 4.08 µM) | –
2 | CN(C)[C@@H]1C(O)=C(C(N)=O)C(=O)[C@@]2(O)C(O)=C3C(=O)c4c(O)cccc4[C@@](C)(O)[C@H]3[C@H](O)[C@@H]12.Cl [OXYTETRACYCLINE HYDROCHLORIDE] | – | 0.21 | – | – | – | 0.104 | – | – | 0.83 | – | – | – | – | 1.67 | 0.104 | –
3 | NYSTATIN | 1.67 | – | 0.42 | 1.67 | – | – | – | – | – | – | 1.67 | – | – | – | – | 1.67

Reference: ChEMBL document CHEMBL2040741, “Hyaladione, an S-methyl cyclohexadiene-dione from Hyalangium minutum” (J Nat Prod, 2012)
